A short description of series [1]: Drug uptake in mouse Colon 26 cells at 1 uM after 24 hrs in dark by flow cytometry. Format: ADME, cell-based. As to conditions: colon 26, 24 h. The method in brief: (§1)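 Colon-26 or U87 cells seeded at 5.0 × 10⁵ per well, 24 h, then exposed to conjugate at 1 µM in the dark at 37°C for 24 h. Cells harvested, spun cold at 10°C, resuspended in cold 2% FCS in PBS, run on a BD LSR II. Analysis used the 405 nm violet laser with 780/60, 710/50 and 660/20 nm filters.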

Series [2] in a line: Drug uptake in human U87 cells at 1 uM after 24 hrs in dark by flow cytometry. Format: ADME, cell-based. As to conditions: u-87mg atcc. The method in brief:
as §1
(In general: Flow cytometry measures light scatter and fluorescence of single cells or particles in a stream.)

Series [3] in a line: Drug uptake in immunocompromized nude mouse tumor xenografted with human U87 cells at 0.03 umol/kg, iv after 24 to 72 hrs by reflectance spectroscopic analysis. Format: ADME, organism-based, Neoplasm, U-87MG ATCC. Particulars: in vivo.
The nature of series [4]: Ratio of drug uptake in tumor to skin in Balb/c mouse implanted with mouse Colon 26 cells at 0.3 umol/kg, iv after 24 hrs by reflectance spectroscopic analysis. Format: ADME, organism-based. Particulars: in vivo.
Series [5] is described as follows: Phototoxicity against mouse Colon 26 cells assessed as reduction in cell viability preincubated for 24 hrs with subsequent 4 J/cm2 irradiation measured after 48 hrs incubation in dark by MTT assay. Format: functional, cell-based. Particulars: Colon 26, light or radiation study. The method in brief:
(§2)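 Colon-26 (RPMI-1640, 10% FCS) or U87 (MEM, 10% FCS) cells at 5000/well were given conjugate at 0–4 µM for 24 h. Compounds were formulated in 1% Tween-80/D5W and diluted in medium. Cells were washed and refed, then irradiated at 4 J/cm², 3.2 mW/cm². Then 44 h at 37°C in the dark, MTT 4 h, DMSO, A560. EC50 at 4 J/cm². Colon-26: two independent experiments, triplicates.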

Series [6] is described as follows: Phototoxicity against mouse Colon 26 cells implanted in Balb/c mouse assessed as tumor cure incidents at 1.5 umol/kg, iv preincubated for 24 hrs with subsequent irradiation at 128 J/cm2 measured after 60 days. Format: functional. The method in brief:
(§3)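 BALB/c mice bore s.c. Colon-26 tumors (1 × 10⁶ cells, shoulder) of 4–5 mm. Conjugate given i.v. via tail vein at 0.4, 0.75, 1.5, 2.5 or 3.5 µmol/kg. At 24 h unanesthetized mice got 665 nm laser, 128 J/cm², 14 mW/cm², 1.1 cm spot. Regrowth checked daily, volume L*W²/2. Cure = no palpable tumor by day 60; euthanasia at 400 mm³.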

Series [7] in a line: Phototoxicity against human U87 cells assessed as reduction in cell viability preincubated for 24 hrs with subsequent irradiation 4 J/cm2 followed by 48 hrs incubation in dark by MTT assay. As to conditions: U-87 MG, light or radiation study. Format: functional, cell-based, U-87MG ATCC. The method in brief: as §2
On the technique in general: Tetrazolium assays rely on reduction of a dye to a coloured formazan, in cell work by metabolically active cells.

Series [8] has as its system U-87MG ATCC. The experiment in a line: Phototoxicity against human U87 cells xenografted in immunocompromized nude mouse assessed as increase in tumor cure incidents at 1.5 umol/kg, iv preincubated for 24 hrs subsequent irradiation at 128 J/cm2 measured after 60 days. Format: functional, organism-based. In short, it runs like this:
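Athymic nude mice bore s.c. U87 tumors (2 × 10⁶ cells) of 4–5 mm. Conjugate given i.v. at 1.5 µmol/kg. At 24 h post-injection tumors got 665 nm laser light, 128 J/cm², 14 mW/cm². Mice followed daily for regrowth; cure = no palpable tumor by day 60.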
(A xenograft is tissue or cells of one species grown in another, often human tumour cells in immunodeficient mice.)

Series [9] in a line: Drug uptake in Balb/c mouse liver implanted with mouse Colon 26 cells at 0.3 umol/kg, iv after 24 hrs by reflectance spectroscopic analysis. Format: ADME, organism-based. As to conditions: in vivo.
A short description of series [10]: Drug uptake in mouse colon 26 cell mitochondria assessed as color overlay at 1 uM after 24 hrs in dark by mitotracker red dye-based confocal microscopic analysis. Format: ADME. Particulars: colon 26, 24 h. In short, it runs like this:
(§4)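 Colon-26 cells held with conjugate at 1 µM, imaged 24 h later by confocal microscopy. Lysosomal dye FluoSpheres yellow green at 1/100,000 dilution of commercial stock; mitochondrial MitoTracker Red at 2.5 nM for 10 min. Overlays of the conjugate signal with each organelle dye.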

A short description of series [11]: Drug uptake in human U87 cell mitochondria assessed as color overlay at 1 uM after 24 hrs in dark by mitotracker red dye-based confocal microscopic analysis. Format: ADME. Particulars: u-87mg atcc. In short, it runs like this: (§5)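 U87 cells held with conjugate at 1 µM, imaged 24 h later by confocal microscopy. Lysosomal FluoSpheres yellow green at 1/100,000 dilution of commercial stock; MitoTracker Red 2.5 nM for 10 min. Overlays of the conjugate signal with each organelle dye.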

Series [12] can be described thus: Drug uptake in mouse colon 26 cell lysosomes assessed as color overlay at 1 uM after 24 hrs in dark by FluoSpheres yellow green dye-based confocal microscopic analysis. As to conditions: colon 26, 24 h. Format: ADME, Lysosome. The method in brief: as §4
A short description of series [13]: Drug uptake in human U87 cell lysosomes assessed as color overlay at 1 uM after 24 hrs in dark by FluoSpheres yellow green dye-based confocal microscopic analysis. Format: ADME, Lysosome. As to conditions: u-87mg atcc. The method in brief: as §5
A short description of series [14]: Phototoxicity against mouse Colon 26 cells implanted in Balb/c mouse assessed as tumor cure incidents at 3.5 umol/kg, iv pretreated for 24 hrs subsequent irradiation at 128 J/cm2 measured after 60 days relative to control. Format: functional. The method in brief:
as §3

A short description of series [15]: Drug uptake in mouse colon 26 cell mitochondria assessed as color overlay at 0.25 to 2 uM after 4 to 24 hrs in dark by mitotracker red dye-based confocal microscopic analysis. Format: ADME. As to conditions: colon 26, 2 µM. The method in brief: (§6)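 Colon-26 cells seeded at 1.25 × 10⁵ in glass-bottom dishes, cultured 24–48 h, then given conjugate at 0.25, 0.5, 1.0 or 2.0 µM in the dark at 37°C for 4 h and 24 h. Co-stained with MitoTracker Red 2.5 nM for 10 min and FluoSpheres yellow/green 1/10,000 of a 1/10 stock for 24 h. Media replaced before Leica TCS SP2 confocal imaging; excitation 488 (lysosome), 543 (mitochondria), 633 nm (HPPH).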

The nature of series [16]: Drug uptake in human U87 cell mitochondria assessed as color overlay at 0.25 to 2 uM after 4 to 24 hrs in dark by mitotracker red dye-based confocal microscopic analysis. As to conditions: u-87mg atcc. Format: ADME. The method in brief:
(§7)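 U87 glioblastoma cells seeded at 1.25 × 10⁵ in glass-bottom dishes, cultured 24–48 h, then given conjugate at 0.25, 0.5, 1.0 or 2.0 µM in the dark at 37°C for 4 h and 24 h. Co-stained with MitoTracker Red 2.5 nM for 10 min and FluoSpheres yellow/green 1/10,000 of a 1/10 stock for 24 h. Confocal imaging with excitation 488, 543 and 633 nm.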

Series [17] is described as follows: Drug uptake in mouse colon 26 cell lysosomes assessed as color overlay at 0.25 to 2 uM after 4 to 24 hrs in dark by FluoSpheres yellow green dye-based confocal microscopic analysis. Format: ADME, Lysosome. As to conditions: colon 26, 2 µM. In short, it runs like this:
as §6

Series [18] can be described thus: Drug uptake in human U87 cell lysosomes assessed as color overlay at 0.25 to 2 uM after 4 to 24 hrs in dark by FluoSpheres yellow green dye-based confocal microscopic analysis. Format: ADME, Lysosome. Particulars: u-87mg atcc. In short, it runs like this: as §7
Series [19] has as its system Colon 26. The experiment in a line: Phototoxicity against mouse Colon 26 cells implanted in Balb/c mouse assessed as increase in tumor cure incidents at 0.75 to 1.5 umol/kg, iv preincubated for 24 hrs with subsequent irradiation at 128 J/cm2 measured up to 60 days. Format: functional, organism-based. In short, it runs like this:
as §3

Series [20] concerns Mus musculus. In words: Toxicity in Balb/c mouse implanted with mouse Colon 26 cells assessed as mortality at 2.5 to 3.5 umol/kg, iv preincubated for 24 hrs subsequent irradiation at 128 J/cm2 measured up to 60 days. Format: organism-based. Particulars: in vivo, 1440 h. In short, it runs like this:
(§8)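 BALB/c mice carried s.c. Colon-26 tumours (1 × 10⁶ cells, right posterior shoulder) grown to 4–5 mm. Conjugates were given i.v. via the tail vein at 0.4–3.5 µmol/kg. At 24 h, unanaesthetised restrained mice received 665 nm laser light on a 1.1 cm spot (128 J/cm², 14 mW/cm²). Mice were observed daily for up to 60 days for death or morbidity, which led to euthanasia.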

The test system of series [21] is Mus musculus. The experiment in a line: Toxicity in Balb/c mouse implanted with mouse Colon 26 cells assessed as morbidity at 2.5 to 3.5 umol/kg, iv preincubated for 24 hrs subsequent irradiation at 128 J/cm2 measured up to 60 days. Format: organism-based. As to conditions: in vivo, 1440 h. The method in brief: as §8

The source made the active and inactive calls. No cut-off for these calls is given here.

For the compound `CCCCCCOC(C)c1c(C)c2cc3nc(c4c5[nH]c(cc6nc(cc1[nH]2)C(C)=C6CC)c(C)c5C(=O)C4)[C@@H](CCC(=O)NCCCCNC(=O)c1cccc(SC2=C(/C=C/C4=[N+](CCCCS(=O)(=O)[O-])c5ccc6ccccc6c5C4(C)C)CCC/C2=C\C=C2\N(CCCCS(=O)(=O)O)c4ccc5ccccc5c4C2(C)C)c1)[C@@H]3C` (stereo partly specified), the Drug uptake entry in [1], in series [2], in [3], in series [9], in series [10] and in series [11] was “Active” throughout. Also, the Drug uptake result in [12] and in series [13] was “Active” each time. Also, the Ratio in series [4] amounted to 6.5. The concentration for a half-maximal effect (EC50) (usually the midpoint of the concentration-response curve) in [5] was found to be 180 nM; in series [7] it was 150 nM. Moreover, the Activity in series [6] is 80%. The outcome in series [8] was Active.

In the case of `CCCCCCOC(C)c1c(C)c2cc3nc(c4c5[nH]c(cc6nc(cc1[nH]2)C(C)=C6CC)c(C)c5C(=O)C4)[C@@H](CCC(=O)NCCCCCCNC(=O)c1ccc(SC2=C(/C=C/C4=[N+](CCCCS(=O)(=O)[O-])c5ccc6ccccc6c5C4(C)C)CCC/C2=C\C=C2\N(CCCCS(=O)(=O)O)c4ccc5ccccc5c4C2(C)C)cc1)[C@@H]3C` (stereo partly specified), the Ratio in series [4] came out at 2.3. In addition, the EC50 came out at 720 nM in [5] and 590 nM in series [7]. Besides, in [14], the Activity is recorded as 70%. The result in [8] and in series [19] was Active. The Drug uptake result in series [9], in [15], in series [16], in series [17] and in [18] was “Active” each time.

Regarding `CCCCCCOC(C)c1c(C)c2cc3nc(c4c5[nH]c(cc6nc(cc1[nH]2)C(C)=C6CC)c(C)c5C(=O)C4)[C@@H](CCC(=O)NCCNC(=O)c1cccc(SC2=C(/C=C/C4=[N+](CCCCS(=O)(=O)[O-])c5ccc6ccccc6c5C4(C)C)CCC/C2=C\C=C2\N(CCCCS(=O)(=O)O)c4ccc5ccccc5c4C2(C)C)c1)[C@@H]3C` (stereo partly specified), in series [4], the Ratio was 2.5. In addition, the concentration giving a half-maximal response (EC50) in [5] was 1580 nM; in [7], 570 nM. Further, the Activity was 80% in series [6], “Toxic” in series [20] and “Toxic” in series [21]. Further, the Drug uptake entry in series [9], in series [15], in [16], in [17] and in series [18] was “Active” each time.

Regarding `CCCCCCOC(C)c1c(C)c2cc3nc(c4c5[nH]c(cc6nc(cc1[nH]2)C(C)=C6CC)c(C)c5C(=O)C4)[C@@H](CCC(=O)NCCCCNC(=O)c1ccc(SC2=C(/C=C/C4=[N+](CCCCS(=O)(=O)[O-])c5ccc6ccccc6c5C4(C)C)CCC/C2=C\C=C2\N(CCCCS(=O)(=O)O)c4ccc5ccccc5c4C2(C)C)cc1)[C@@H]3C` (stereo partly specified), the Drug uptake entry in series [1], in [2], in series [9], in [15], in series [16] and in series [17] was “Active” each time. In addition, the Drug uptake result in series [18] is “Active”. The Ratio in series [4] is listed as 10. For the same compound, the results for the EC50 in series [5] and in series [7] were 130 nM and 290 nM, respectively. Besides, the Activity in [6] came to 20%.

As to `CCCCCCOC(C)c1c(C)c2cc3nc(c4c5[nH]c(cc6nc(cc1[nH]2)C(C)=C6CC)c(C)c5C(=O)C4)[C@@H](CCC(=O)NCCCCCCNC(=O)c1cccc(SC2=C(/C=C/C4=[N+](CCCCS(=O)(=O)[O-])c5ccc6ccccc6c5C4(C)C)CCC/C2=C\C=C2\N(CCCCS(=O)(=O)O)c4ccc5ccccc5c4C2(C)C)c1)[C@@H]3C` (stereo partly specified), the Ratio in series [4] was determined as 2.5. Further, the EC50 in [5] was found to be 200 nM; in series [7], 380 nM. The Activity in series [14] came out at 90%. Also, the Drug uptake entry in [9], in series [15], in series [16], in series [17] and in series [18] was “Active” in each case. In addition, the outcome in series [19] was Active.

As to `CCCCCCOC(C)c1c(C)c2cc3nc(c4c5[nH]c(cc6nc(cc1[nH]2)C(C)=C6CC)c(C)c5C(=O)C4)[C@@H](CCC(=O)NCCNC(=O)c1ccc(SC2=C(/C=C/C4=[N+](CCCCS(=O)(=O)[O-])c5ccc6ccccc6c5C4(C)C)CCC/C2=C\C=C2\N(CCCCS(=O)(=O)O)c4ccc5ccccc5c4C2(C)C)cc1)[C@@H]3C` (stereo partly specified), in [4], the Ratio was 2. Moreover, the 50% effective concentration (EC50) was found to be 2510 nM in series [5] and 790 nM in series [7]. The Activity entry in series [20] and in [21] was “Toxic” in each case. Moreover, the Drug uptake result in series [9], in series [15], in [16], in series [17] and in series [18] was “Active” in each case.
